In ChEMBL document CHEMBL2163238, “Design, synthesis, and biological evaluation of N-alkylated deoxynojirimycin (DNJ) derivatives for the treatment of dengue virus infection” (J Med Chem, 2012):
Converted amounts (≈) assume the structure as drawn. The source made the active and inactive calls. The rule behind the calls is not given here.

Legend:
[1] = biological target: T1, CYP3A4 (Homo sapiens, UniProt P08684); assay: Inhibition of human CYP3A4 using midazolam as substrate at 10 uM; assay type: ADME; details: probe midazolam
Outline: (§1)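 Inhibition of CYP isoforms with compound at 10 μM, reported as % inhibition. CYP3A4 run with midazolam or testosterone as substrate.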

[2] = Plasma protein binding in mouse plasma; assay type: ADME, cell-free; details: read-out: PPB (converted)
Outline: (§2)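 Binding of compound to human, rat or mouse plasma protein, reported as % bound.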

[3] = Metabolic stability in rat liver microsomes at 60 mins; assay type: ADME, Microsome; details: read-out: Stability
[4] = Plasma protein binding in human plasma; assay type: ADME, cell-free; details: read-out: PPB (converted); outline: as §2
[5] = system: MDBK; assay: Competitive inhibition of endoplasmic reticulum-resident alpha-glucosidase in MDBK cells infected with 1 MOI BVDV assessed as decrease in viral E2 protein mobility at 0.8 to 100 uM after 24 hrs by Western blotting; assay type: cell-based; details: Bos taurus
Outline: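 MDBK cells infected with BVDV at MOI 1 for 1 h, then compounds at 0.8, 4.0, 20 and 100 μM. Cells lysed in Laemmli buffer, run on 12% polyacrylamide gel and transferred to nitrocellulose. BVDV E2 mobility probed with monoclonal WB166 and β-actin detected in parallel. IR-dye secondary antibody, Odyssey imaging.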

[6] = biological target: CYP2D6 (Homo sapiens, UniProt P10635); assay: Inhibition of human CYP2D6 at 10 uM; assay type: ADME
Outline: (§3)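 Inhibition of CYP isoforms by compounds tested at 10 μM, given as percent inhibition; contract in vitro ADME panel.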

[7] = Cytotoxicity against BHK cells assessed as cell viability by MTT assay; assay type: cell-based, Mesocricetus auratus; details: hamster
[8] = Volume of distribution in Sprague-Dawley rat at 5 mg/kg, iv; assay type: ADME, organism-based; parameters: dose 5 mg/kg, route intravenous; details: in vivo
[9] = Aqueous solubility in PBS at pH 7.4; assay type: physicochemical; details: buffer
[10] = biological target: T1, CYP3A4; assay: Inhibition of human CYP3A4 using testosterone as substrate at 10 uM; assay type: ADME; details: probe testosterone; outline: as §1
[11] = Metabolic stability in mouse liver microsomes at 60 mins; assay type: ADME, Microsome; details: read-out: Stability
[12] = system: Dengue virus; assay: Antiviral activity against 0.01 MOI DENV infected in human Huh7.5 cells assessed as reduction in viral […] protein level at 0.1 to 100 uM after 2 days by Western blotting; assay type: functional, organism-based; details: Huh-7
[13] = system: Rattus norvegicus; assay: Acute toxicity in Sprague-Dawley rat assessed as mortality at 25 to 200 mg/kg, po after 7 days; assay type: organism-based; parameters: dose 25-200 mg/kg, route oral; details: in vivo, 168 h
[14] = Plasma half life in Sprague-Dawley rat at 5 mg/kg, iv; assay type: ADME, organism-based; parameters: dose 5 mg/kg, route intravenous
[15] = Cytotoxicity against human Huh7.5 cells assessed as cell viability by DRAQ5 and Sapphire 700 staining; details: huh-7
[16] = Metabolic stability in human liver microsomes at 60 mins; assay type: ADME, Microsome; details: read-out: Stability
[17] = Cytotoxicity against MDBK cells assessed as cell viability by MTT assay; assay type: cell-based, Bos taurus; details: cattle
[18] = Antiviral activity against 1 MOI BVDV NADL infected in MDBK cells assessed as reduction in viral titer after 22 hrs; assay type: functional, cell-based, Bovine viral diarrhea virus 1-NADL; details: Bovine viral diarrhea virus isolates and strains, MDBK, 22 h
Outline: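 MDBK cells (2×10^5) infected 24 h after seeding with BVDV NADL at MOI 1, with 1 h adsorption at 37 °C. Washed, then compounds at 0.1–100 μM. Media harvested 22 h post-infection and plaque-titrated on MDBK under 1% methylcellulose for 3 days. Plaques counted directly or after neutral red staining. EC50 from dose–response curves, mean of 3 independent experiments.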

[19] = system: Rattus norvegicus; assay: Acute toxicity in Sprague-Dawley rat assessed as occurrence of soft feces at 50 to 100 mg/kg, po measured at 1 to 2 days; assay type: organism-based; parameters: route oral; details: in vivo
Outline: (§4)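 Single oral dose (25, 50, 100 or 200 mg/kg, or vehicle) given to 10-week-old male rats, 2 per group. Compound dissolved at 20 mM in PBS with 10% Solutol HS15, shaken 6 h at 37 °C. Animals observed 7 days for clinical signs, body weight and food consumption, then sacrificed on day 8.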

[20] = in vivo; details: Sprague-Dawley, rat, po, 25 mg/kg
[21] = system: dengue virus type 2; assay: Antiviral activity against 0.01 MOI DENV-2 NGC infected in BHK cells assessed as reduction in viral titer after 48 hrs; assay type: functional, organism-based
Outline: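 BHK cells infected with DENV-2 New Guinea C at MOI 0.01 for 1 h. Inoculum removed, then compounds at 0.1–100 μM for 48 h at 37 °C. Supernatants titrated on Vero monolayers as 10-fold dilutions under 0.5% methylcellulose for 3–5 days. Foci detected by 4G2 immunostaining or crystal violet plaques. EC50 from dose–response curves, mean of 3 independent experiments.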

[22] = system: Rattus norvegicus; assay: Acute toxicity in Sprague-Dawley rat assessed as occurrence of diarrhea at 200 mg/kg, po measured at 1 to 2 days; assay type: organism-based; parameters: dose 200 mg/kg, route oral; details: in vivo; outline: as §4
[23] = Aqueous solubility in PBS at pH 4; assay type: physicochemical; details: buffer
[24] = biological target: CYP2C19 (Homo sapiens, UniProt P33261); assay: Inhibition of human CYP2C19 at 10 uM; assay type: ADME; outline: as §1
[25] = biological target: CYP2C9 (Homo sapiens, UniProt P11712); assay: Inhibition of human CYP2C9 at 10 uM; assay type: ADME; outline: as §3
[26] = system: Rattus norvegicus; assay: Volume of distribution in Sprague-Dawley rat at 25 mg/kg, po; assay type: ADME, organism-based; parameters: dose 25 mg/kg, route oral; details: in vivo
[27] = Plasma protein binding in rat plasma; assay type: ADME, cell-free; details: read-out: PPB (converted); outline: as §2
[28] = system: Rattus norvegicus; assay: Acute toxicity in Sprague-Dawley rat assessed as body weight loss at 25 to 200 mg/kg, po after 7 days; assay type: organism-based; parameters: dose 25-200 mg/kg, route oral; details: in vivo, 168 h; outline: as §4
[29] = biological target: T2, CYP1A2 (Homo sapiens, UniProt P05177); assay: Inhibition of human CYP1A2 at 10 uM; assay type: ADME; outline: as §1
T2 sequence (P05177 whole entry): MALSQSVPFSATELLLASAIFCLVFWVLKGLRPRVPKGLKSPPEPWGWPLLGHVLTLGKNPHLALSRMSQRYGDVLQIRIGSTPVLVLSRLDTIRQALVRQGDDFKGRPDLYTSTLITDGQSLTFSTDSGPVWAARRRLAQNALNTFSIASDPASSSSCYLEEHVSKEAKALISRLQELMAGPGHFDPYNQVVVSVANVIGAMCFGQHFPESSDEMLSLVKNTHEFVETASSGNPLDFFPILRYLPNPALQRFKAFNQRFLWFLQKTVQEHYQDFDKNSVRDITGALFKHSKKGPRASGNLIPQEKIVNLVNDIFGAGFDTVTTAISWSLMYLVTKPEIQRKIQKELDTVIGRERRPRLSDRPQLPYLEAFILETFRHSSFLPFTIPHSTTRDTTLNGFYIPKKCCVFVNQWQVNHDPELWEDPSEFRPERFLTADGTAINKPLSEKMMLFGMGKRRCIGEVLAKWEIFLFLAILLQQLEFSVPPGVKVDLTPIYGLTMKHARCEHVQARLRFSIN

T1 sequence (P08684 whole entry, canonical isoform): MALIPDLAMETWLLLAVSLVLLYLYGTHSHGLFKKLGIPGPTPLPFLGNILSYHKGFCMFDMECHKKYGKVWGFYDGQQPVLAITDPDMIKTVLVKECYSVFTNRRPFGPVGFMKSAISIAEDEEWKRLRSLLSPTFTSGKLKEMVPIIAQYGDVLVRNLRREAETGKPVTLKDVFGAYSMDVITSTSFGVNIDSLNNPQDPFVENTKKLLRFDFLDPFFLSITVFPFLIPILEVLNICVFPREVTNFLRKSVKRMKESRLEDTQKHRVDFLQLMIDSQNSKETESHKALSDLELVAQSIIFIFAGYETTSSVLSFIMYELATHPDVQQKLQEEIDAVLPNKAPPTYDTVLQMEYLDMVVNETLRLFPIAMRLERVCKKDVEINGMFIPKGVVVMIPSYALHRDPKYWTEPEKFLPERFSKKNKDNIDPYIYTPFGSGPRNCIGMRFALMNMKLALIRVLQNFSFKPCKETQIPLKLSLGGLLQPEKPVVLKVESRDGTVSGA
Sequence of CYP2D6 (P10635 whole entry, canonical isoform): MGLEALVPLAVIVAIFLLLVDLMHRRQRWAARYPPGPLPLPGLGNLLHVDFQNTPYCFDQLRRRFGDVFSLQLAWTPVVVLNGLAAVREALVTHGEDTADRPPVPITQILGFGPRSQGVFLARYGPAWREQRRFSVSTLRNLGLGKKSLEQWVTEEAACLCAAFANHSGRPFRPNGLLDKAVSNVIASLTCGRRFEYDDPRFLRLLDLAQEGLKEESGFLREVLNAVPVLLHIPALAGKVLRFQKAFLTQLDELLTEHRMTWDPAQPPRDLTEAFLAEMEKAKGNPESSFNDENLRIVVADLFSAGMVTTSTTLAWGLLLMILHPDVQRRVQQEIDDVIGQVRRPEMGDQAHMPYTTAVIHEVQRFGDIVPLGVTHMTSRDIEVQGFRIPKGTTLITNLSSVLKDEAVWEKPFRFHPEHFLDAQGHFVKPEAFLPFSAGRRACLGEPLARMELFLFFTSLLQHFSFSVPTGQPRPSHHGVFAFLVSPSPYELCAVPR
Sequence of CYP2C19 (P33261 whole entry): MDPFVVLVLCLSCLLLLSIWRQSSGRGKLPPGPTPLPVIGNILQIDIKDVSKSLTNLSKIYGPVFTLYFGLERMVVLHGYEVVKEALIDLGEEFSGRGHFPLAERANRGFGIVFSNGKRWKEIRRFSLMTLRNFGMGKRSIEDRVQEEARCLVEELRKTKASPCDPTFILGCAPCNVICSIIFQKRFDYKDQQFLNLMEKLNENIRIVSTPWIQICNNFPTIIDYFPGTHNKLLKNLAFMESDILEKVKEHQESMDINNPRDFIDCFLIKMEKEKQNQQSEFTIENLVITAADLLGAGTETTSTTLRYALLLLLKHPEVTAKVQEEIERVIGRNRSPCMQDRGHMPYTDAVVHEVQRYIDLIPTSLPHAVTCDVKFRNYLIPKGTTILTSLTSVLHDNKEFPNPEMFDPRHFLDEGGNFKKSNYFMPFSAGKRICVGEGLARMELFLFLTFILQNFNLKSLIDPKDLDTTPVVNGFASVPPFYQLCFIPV
Sequence of CYP2C9 (P11712 whole entry): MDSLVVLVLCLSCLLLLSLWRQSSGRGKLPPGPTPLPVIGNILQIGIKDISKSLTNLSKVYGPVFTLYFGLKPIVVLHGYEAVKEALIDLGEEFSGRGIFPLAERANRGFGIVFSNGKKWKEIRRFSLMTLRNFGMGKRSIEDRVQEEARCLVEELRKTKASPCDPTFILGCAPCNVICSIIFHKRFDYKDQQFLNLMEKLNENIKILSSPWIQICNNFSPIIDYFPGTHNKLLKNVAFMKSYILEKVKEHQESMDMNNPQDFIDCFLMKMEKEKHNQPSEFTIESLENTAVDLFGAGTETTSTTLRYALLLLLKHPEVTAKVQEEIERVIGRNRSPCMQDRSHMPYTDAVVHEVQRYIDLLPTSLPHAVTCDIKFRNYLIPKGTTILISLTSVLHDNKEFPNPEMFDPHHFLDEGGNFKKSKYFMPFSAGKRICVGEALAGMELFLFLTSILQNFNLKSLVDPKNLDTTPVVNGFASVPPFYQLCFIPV

`OC[C@@H]1[C@@H](O)[C@H](O)[C@@H](O)CN1CCCCCCOc1cc(F)ccc1F` gave an inhibition at 10 µM [1] of 10.9%, a fraction unbound [2] of 0.23 and a remaining at 1 h [3] of 79%. The fraction unbound [4] was 0.26, the inhibition [5] was “Active” and the inhibition at 10 µM [6] was 11.4%. The CC50 [7] was greater than 500000 nM, the Vd [8] was 3.1 L/kg and the solubility [9] was 292 µM (≈ 110 µg/mL). For the same compound, the inhibition at 10 µM [10] was -1.9%, the remaining at 1 h [11] was 91% and the Activity [12] was “Active”. For the same compound, the Activity [13] was “Non-toxic”, the half-life [14] was 1.44 h and the Activity [15] was “Non-toxic”. The remaining at 1 h [16] was 91%, the CC50 [17] was greater than 500000 nM and the EC50 [18] was 500 nM. The Activity [19] was “Toxic”, the Tmax [20] was 4.2 h and the Activity [21] was “Dose-dependent effect”. The EC50 [21] was 400 nM, the Activity [22] was “Toxic” and the solubility [23] was 296 µM (≈ 111 µg/mL). It also gave an inhibition at 10 µM [24] of 1.6%, an inhibition at 10 µM [25] of 7.1% and a Vd [26] of 17.2 L/kg. The fraction unbound [27] was 0.32, the Activity [28] was “Non-toxic” and the inhibition at 10 µM [29] was 24.4%.
